Screening results: PubChem, several laboratories
The list is not random: actives were taken first. Their share in the collection is about 2%.
MIN6 prolif-1: inducers of MIN6 beta-cell proliferation, primary screen, ATP luminescence, uHTS. proliferation, % at 10 µM. actives 0.29% (n = 330,000). MIN6 cells proliferation, ATPlite luminescence, 48 h; cells starved in 0.2% serum; 100% = growth in 10% serum;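 active = compounds whose signal lies at least 3.5 SD above the mean of all wells on their plate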;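 also: 0% = DMSO-treated cells in low-serum medium and 100% = 10% serum control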
VIM-2 inh: VIM-2 metallo-beta-lactamase inhibitors, primary screen, biochemical, epi-absorbance readout, Pseudomonas aeruginosa enzyme; inhibition, % at 5.6 µM; actives 0.89% (n = 290,000); purified VIM-2, nitrocefin hydrolysis, epi-absorbance fluorescence;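 active = inhibition above the mean of all tested compounds plus 3 SD, cutoff set per screening run, cut at about 7.5% in these data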;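 also: red hydrolysis product quenches plate fluorescence so inhibitors raise well fluorescence; 0% = enzyme with DMSO and 100% = DMSO without enzyme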
PvdQ inh: P. aeruginosa PvdQ acylase inhibitors, primary screen, biochemical, fluorescence, plate reader and imaging, single point; PvdQ acylase [Pseudomonas aeruginosa LESB58]; purified PvdQ acylase; inhibition, % at 10 µM; actives 0.063% (n = 340,000); in the data active = inhibition above about 30%, passing the limit was not always enough;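 also: 0% = vehicle neutral wells and 100% = reference inhibitor wells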
ATG4B inhibitor: ATG4B protease inhibitors, primary screen, biochemical, fluorescence, uHTS; Cysteine protease ATG4B (Homo sapiens), Q9Y4P1; inhibition, % at 8.33 µM; actives 0.51% (n = 340,000); ATG4B cleavage of LC3-PLA2, NBD-HPC fluorescence, 1 h; in the data active = inhibition above about 40%
Target sequence (Q9Y4P1 whole entry, looked up): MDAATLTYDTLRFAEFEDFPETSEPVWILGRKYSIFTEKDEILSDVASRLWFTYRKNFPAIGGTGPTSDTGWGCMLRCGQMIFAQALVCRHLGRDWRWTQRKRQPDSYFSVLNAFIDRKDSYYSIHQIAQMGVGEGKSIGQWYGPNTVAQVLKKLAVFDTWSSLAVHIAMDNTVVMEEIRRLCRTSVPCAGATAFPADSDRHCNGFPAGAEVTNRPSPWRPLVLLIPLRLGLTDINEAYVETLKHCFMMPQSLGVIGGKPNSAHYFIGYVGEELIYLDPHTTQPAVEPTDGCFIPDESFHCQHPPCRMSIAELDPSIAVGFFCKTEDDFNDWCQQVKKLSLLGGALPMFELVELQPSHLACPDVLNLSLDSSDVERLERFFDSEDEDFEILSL
HKDC1 inhibitor: HKDC1 hexokinase inhibitors, primary screen, biochemical, fluorescence, uHTS; Q2TB90; recombinant HKDC1, G6PDH/diaphorase resazurin coupled fluorescence; inhibition, % at 20 µM; actives 0.16% (n = 340,000); AID 493160, 2011;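 active = inhibition above about 35% when tested at 20 µM, limit read from the data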;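 also: plate controls were DMSO wells with enzyme for no effect and DMSO wells lacking enzyme for full effect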
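Test system: recombinant HKDC1 (HK5) hexokinase enzyme, produced in-house / Doses: 20 µM test compound, 1% DMSO / Timing: 90 min, room temperature / Detection: G6PDH/diaphorase-coupled fluorescence, 1 mM NADP, 100 µM resazurin, 525/613 nm / Control set: DMSO wells with and without enzyme mix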
IMP-1 inhibitor: IMP-1 metallo-beta-lactamase inhibitors, primary screen, biochemical, epi-absorbance readout, Pseudomonas aeruginosa enzyme; inhibition, % at 5.6 µM; purified IMP-1, nitrocefin hydrolysis, epi-absorbance fluorescence; metallo-beta-lactamase IMP-1 (Pseudomonas aeruginosa); actives 0.45% (n = 290,000);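 active = inhibition above the mean plus 3 SD of all compounds in the same screening run, cut at about 4.5% in these data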;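 also: 0% = IMP-1 with DMSO and 100% = DMSO wells lacking enzyme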
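System: Purified recombinant IMP-1 metallo-beta-lactamase enzyme | Measured by: Fluorescence quenching readout, ex 480/em 530 nm | Replication: Singlicate | Incubation: 15 min preincubation plus 25 min reaction at 25 °C | Evaluation: Percent inhibition from optical density relative to buffer-blank wells | Benchmarks: DMSO with and without IMP-1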
MIN6 prolif-2: inducers of beta-cell proliferation in MIN6, confirmation, MIN6 cells, mouse. shares compounds with MIN6 prolif-1. ATPlite luminescence, 48 h; cells kept in 0.2% serum; scaled between 0.2% and 10% serum. proliferation increase, % at 50 µM. 920 tested, under 10 active;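 active = proliferation increase above 40% at any of the four tested concentrations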
An asterisk follows results filed as active; x = no result shown.

SMILES	MIN6 prolif-1	VIM-2 inh	PvdQ inh	ATG4B inhibitor	HKDC1 inhibitor	IMP-1 inhibitor	MIN6 prolif-2
Cc1ccc(N2CCN(C(=O)NC3CCCCC3)CC2C)cc1 (stereo not drawn)	0.7	-0.4	-17.2	4.1	-6.3	-2.9	x
CCOn1c(=O)c(-c2cc3ccccc3o2)[n+]([O-])c2ccccc21	6.8*	-1.7	-12.9	-9.3	3.1	-0.8	0.0
CCn1nc(NC(=O)c2ccco2)c2cc3ccccc3nc21	1.8	-0.3	3.1	-6.0	15.2	-3.1	x
Cc1cc(NC(=O)CSc2c3c(nc4ccccc24)CCC3)no1	16.1*	0.4	2.7	-0.4	-6.4	-2.0	-6.1
Cc1ccc(Cn2c(=N)c(S(=O)(=O)c3ccc(Br)cc3)cc3c(=O)n4ccccc4nc32)cc1	1.0	-2.1	-5.4	-5.8	-1.4	-2.3	x
CCOC(=O)C1CCCCN1Cc1ccc(OC)c(OC)c1 (stereo not drawn)	8.0*	-1.2	-10.4	-0.3	-0.3	-3.3	1.5
CC(NC(=O)CN1C(=O)NC2(CCCCCCC2)C1=O)c1ccccc1 (stereo not drawn)	9.5*	x	0.9	-7.6	-6.0	x	-0.1
COc1ccc(CNc2cc(C)ccc2C)c(OC)c1OC	9.2*	-6.3	-14.6	8.4	-3.9	-4.8	-4.4
CCCc1nc(Cl)c(C#N)c2c1CCCC2	9.0*	-1.3	-5.6	7.8	6.1	-1.6	6.6
CSc1nc(N)nc(SC2C=CCCC2)c1C#N (stereo not drawn)	5.9*	-2.3	-18.8	-9.5	2.7	-4.5	8.9
Cc1ccc(NC2=C/C(=N/S(=O)(=O)c3cccs3)c3ccccc3C2=O)cc1C	x	-0.3	3.3	-1.3	14.6	-2.8	x
CCc1ccc(NC(=O)c2noc3c2CCc2ccccc2-3)cc1	7.2*	1.8	-1.0	10.7	-0.8	0.6	-0.8
O=C(CSc1nc2c(c(=O)n1-c1ccc(Br)cc1)SCC2)NCc1ccco1	-2.5	-2.4	-10.1	13.7	-8.3	-4.5	x
CC(=O)N1c2ccc(S(=O)(=O)N3CCCC3)cc2CC1C(=O)NC(C)C (stereo not drawn)	12.6*	-1.8	0.4	-7.7	-5.7	-1.8	1.3
O=C(CSc1ccccc1)Nc1ccccc1C(=O)O	-3.5	-0.5	-0.3	-8.2	2.0	-4.2	x
O=C(O)c1ccc(-n2nnnc2SCc2ccccc2F)cc1	1.5	-2.7	-1.3	-3.5	1.0	-2.7	x
CCCn1c(C)nc2c(c1=O)c1nc3ccccc3nc1n2CCc1ccccc1	x	-2.2	x	x	x	-6.0	x
CN(C)c1ncc(CN2CCC(CO)(CCCc3ccccc3)CC2)s1	7.3*	-0.8	2.8	-3.8	-5.1	-1.6	-2.6
O=C(Cc1ccccc1)N/N=C/c1cc(Br)cc(Br)c1O	-7.0	-1.4	9.7	-5.7	-15.9	-0.1	x
COn1c(-c2ccccc2)nc2ccc(Cl)cc21	1.1	-0.4	-4.4	1.8	2.7	-1.1	x
CC1CN(c2nc(N(C)c3ccccc3)nc(N)c2[N+](=O)[O-])CC(C)O1 (stereo not drawn)	8.7*	-1.9	9.2	-5.5	-2.5	-4.3	-2.9
Cc1ccccc1N=Nc1c(N)n[nH]c1N	7.2*	-5.8	3.5	-1.1	-4.5	-5.7	-3.9
Cc1cccn2c(=O)c(/C=C(\C#N)C(N)=O)c(N3CCN(c4ccccc4)CC3)nc12	6.9*	3.5	5.2	1.6	0.6	-1.5	-6.0
CCc1ccc(N(CC(=O)NCc2ccco2)C(=O)CCC(=O)Nc2ccccn2)cc1	1.5	-2.0	-1.2	-0.5	0.2	-2.1	x
CCCc1nc2oc3c(NCCN4CCOCC4)ncnc3c2c2c1CCCC2	3.5	x	-5.6	-7.9	12.4	x	x
